Converted amounts (≈) assume the structure as drawn.
Columns and labels:
Assay type in all cases: functional
Escherichia coli [1] = assay: Antimicrobial activity against Escherichia coli DH5alpha by agar dilution method
How it was run: (§1)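 Agar dilution MIC testing run per CLSI (formerly NCCLS) guidelines. Where an agent was combined with clavulanic acid, the clavulanic acid was held at a fixed 4 μg/ml.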

Escherichia coli [2] = assay: Antimicrobial activity against Escherichia coli DH5-alpha with pGEM-T EASY expressing TEM1 gene by agar dilution method; settings: DH5alpha; how it was run: as §1
Escherichia coli [3] = assay: Antimicrobial activity against Escherichia coli DH5-alpha pYW1 transformants expressing KPC2 gene by agar dilution method; settings: DH5alpha; how it was run: as §1
Klebsiella pneumoniae = assay: Antimicrobial activity against carbapenem-resistant Klebsiella pneumoniae ZR01 from patient sputum by agar dilution method; how it was run: as §1
Escherichia coli [4] = assay: Antimicrobial activity against Escherichia coli DH5-alpha with pYW2 expressing KPC2 and TEM1 gene by agar dilution method; settings: DH5alpha; how it was run: as §1

| Compound | MIC (Escherichia coli [1]) | MIC (Escherichia coli [2]) | MIC (Escherichia coli [3]) | MIC (Klebsiella pneumoniae) | MIC (Escherichia coli [4]) |
| --- | --- | --- | --- | --- | --- |
| CC(C)(O/N=C(\C(=O)N[C@@H]1C(=O)N2C(C(=O)[O-])=C(C[n+]3ccccc3)CS[C@H]12)c1csc(N)n1)C(=O)O [CEFTAZIDIME] | 0.25 µg/mL (≈ 0.457 µM) | 0.5 µg/mL (≈ 0.915 µM) | 4 µg/mL (≈ 7.32 µM) | > 256 µg/mL | 32 µg/mL (≈ 58.5 µM) |
| CO[C@H]1/C=C/O[C@@]2(C)Oc3c(C)c(O)c4c(O)c(c(/C=N/N5CCN(C)CC5)c(O)c4c3C2=O)NC(=O)/C(C)=C\C=C\[C@H](C)[C@H](O)[C@@H](C)[C@@H](O)[C@@H](C)[C@H](OC(C)=O)[C@@H]1C [RIFAMPIN] | 16 µg/mL (≈ 19.4 µM) | 16 µg/mL (≈ 19.4 µM) | 16 µg/mL (≈ 19.4 µM) | 16 µg/mL (≈ 19.4 µM) | 16 µg/mL (≈ 19.4 µM) |
| C[C@@H](O)[C@H]1C(=O)N2C(C(=O)O)=C(S[C@@H]3CN[C@H](C(=O)N(C)C)C3)[C@H](C)[C@H]12 [MEROPENEM] | 0.06 µg/mL (≈ 0.156 µM) | 0.06 µg/mL (≈ 0.156 µM) | 4 µg/mL (≈ 10.4 µM) | > 32 µg/mL | 4 µg/mL (≈ 10.4 µM) |
| POLYMYXIN B | 1 µg/mL | 1 µg/mL | 1 µg/mL | 2 µg/mL | 1 µg/mL |
| NCC[C@H](O)C(=O)N[C@@H]1C[C@H](N)[C@@H](O[C@H]2O[C@H](CN)[C@@H](O)[C@H](O)[C@H]2O)[C@H](O)[C@H]1O[C@H]1O[C@H](CO)[C@@H](O)[C@H](N)[C@H]1O [AMIKACIN] | 1 µg/mL (≈ 1.71 µM) | 1 µg/mL (≈ 1.71 µM) | 1 µg/mL (≈ 1.71 µM) | > 256 µg/mL | 1 µg/mL (≈ 1.71 µM) |
| COLISTIN | 0.5 µg/mL | 0.5 µg/mL | 0.5 µg/mL | 0.5 µg/mL | 0.5 µg/mL |
| CO/N=C(\C(=O)N[C@@H]1C(=O)N2C(C(=O)O)=C(CSc3nc(=O)c(O)nn3C)CS[C@H]12)c1csc(N)n1 [CEFTRIAXONE] | 0.094 µg/mL (≈ 0.169 µM) | 0.094 µg/mL (≈ 0.169 µM) | 8 µg/mL (≈ 14.4 µM) | > 256 µg/mL | 64 µg/mL (≈ 115 µM) |
| O=C(O)c1cn(C2CC2)c2cc(N3CCNCC3)c(F)cc2c1=O [CIPROFLOXACIN] | – | – | – | > 32 µg/mL | – |
| C[C@@H](O)[C@H]1C(=O)N2C(C(=O)O)=C(SCCNC=N)C[C@H]12 [IMIPENEM ANHYDROUS] | – | – | 4 µg/mL (≈ 13.4 µM) | > 32 µg/mL | 8 µg/mL (≈ 26.7 µM) |
| C[C@H]1[C@H](NC(=O)/C(=N\OC(C)(C)C(=O)O)c2csc(N)n2)C(=O)N1S(=O)(=O)O [AZTREONAM] | – | – | 32 µg/mL (≈ 73.5 µM) | > 256 µg/mL | 64 µg/mL (≈ 147 µM) |
| CO/N=C(\C(=O)N[C@@H]1C(=O)N2C(C(=O)[O-])=C(C[N+]3(C)CCCC3)CS[C@H]12)c1csc(N)n1 [CEFEPIME] | 0.032 µg/mL (≈ 0.0666 µM) | 0.125 µg/mL (≈ 0.26 µM) | 2 µg/mL (≈ 4.16 µM) | > 256 µg/mL | – |
| CO/N=C(\C(=O)N[C@@H]1C(=O)N2C(C(=O)O)=C(COC(C)=O)CS[C@H]12)c1csc(N)n1 [CEFOTAXIME] | 0.094 µg/mL (≈ 0.206 µM) | 0.094 µg/mL (≈ 0.206 µM) | 4 µg/mL (≈ 8.78 µM) | > 256 µg/mL | 32 µg/mL (≈ 70.3 µM) |
| C[C@@H](O)[C@H]1C(=O)N2C(C(=O)O)=C(S[C@@H]3CN[C@H](C(=O)Nc4cccc(C(=O)O)c4)C3)[C@H](C)[C@H]12 [ERTAPENEM] | 0.008 µg/mL (≈ 0.0168 µM) | 0.012 µg/mL (≈ 0.0252 µM) | 0.5 µg/mL (≈ 1.05 µM) | > 256 µg/mL | 2 µg/mL (≈ 4.21 µM) |

— ChEMBL document CHEMBL1142210, “Plasmid-mediated KPC-2 in a Klebsiella pneumoniae isolate from China” (2007)
